Source: PubChem BioAssay (Broad Institute)
Compounds with a hit are over-represented: about 3.5% of the library has one in this group of screens.
esBAF inh: SWI/SNF esBAF complex inhibition; mouse ES cells, Bmi1-luciferase knock-in reporter, 24 h; 100% = twice the neutral-well signal; reporter increase, % at 12.5 µM; actives 2% (n = 350,000); AID 602393; in the data active = activation above about 40%; inconclusive = no clear call, values can overlap the other calls;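 also: a rise in the Bmi1 reporter signal indicates esBAF inhibition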
ERAP1 HTS inh: blocks human ERAP1 aminopeptidase activity | actives 0.15% (n = 340,000) | Q9NZ08 | recombinant ERAP1, Leu-AMC fluorescence, 60 min | inhibition, % at 10.7 µM;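 active = mean replicate inhibition of at least 30%, or all replicates individually reaching that 30% level; inactive = mean below 30% and not every replicate reaching it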
Target sequence (Q9NZ08 whole entry, looked up): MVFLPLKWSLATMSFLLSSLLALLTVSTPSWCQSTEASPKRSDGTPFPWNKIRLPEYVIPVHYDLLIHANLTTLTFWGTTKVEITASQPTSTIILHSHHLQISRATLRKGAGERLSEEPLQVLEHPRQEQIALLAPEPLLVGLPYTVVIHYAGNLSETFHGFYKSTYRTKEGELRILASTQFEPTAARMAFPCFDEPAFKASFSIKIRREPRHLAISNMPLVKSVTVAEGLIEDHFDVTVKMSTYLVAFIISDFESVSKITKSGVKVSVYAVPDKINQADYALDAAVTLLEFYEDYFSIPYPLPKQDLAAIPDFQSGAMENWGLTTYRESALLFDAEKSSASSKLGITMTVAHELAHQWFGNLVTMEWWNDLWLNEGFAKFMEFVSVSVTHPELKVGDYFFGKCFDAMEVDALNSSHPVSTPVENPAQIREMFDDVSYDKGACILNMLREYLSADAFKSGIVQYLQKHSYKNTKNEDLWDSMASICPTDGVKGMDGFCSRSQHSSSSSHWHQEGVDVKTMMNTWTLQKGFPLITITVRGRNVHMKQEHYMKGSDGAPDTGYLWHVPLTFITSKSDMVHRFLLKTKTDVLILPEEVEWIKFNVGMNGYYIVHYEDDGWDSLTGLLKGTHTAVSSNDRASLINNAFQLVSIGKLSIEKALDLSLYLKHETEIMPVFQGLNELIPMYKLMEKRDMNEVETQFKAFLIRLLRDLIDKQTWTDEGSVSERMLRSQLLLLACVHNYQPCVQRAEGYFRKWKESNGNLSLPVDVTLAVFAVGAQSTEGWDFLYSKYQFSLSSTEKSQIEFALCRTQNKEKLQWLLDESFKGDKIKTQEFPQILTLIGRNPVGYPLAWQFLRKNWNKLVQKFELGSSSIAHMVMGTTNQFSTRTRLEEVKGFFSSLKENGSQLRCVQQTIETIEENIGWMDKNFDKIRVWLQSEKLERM
HIV Env fusion: blocks HIV Env-driven cell-cell fusion. actives 1.1% (n = 360,000). HeLa-JRFL Env/CEM21 cell fusion, luciferase. inhibition, % at 12.3 µM;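 active = mean replicate inhibition score of at least 50 and every replicate individually at or above 50; inconclusive = only one of the two criteria met; inactive = mean below 50 and not all replicates reaching 50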
MITF act: MITF TRPM1 promoter activation in melanoma cells; SK-MEL-5 TRPM1-promoter luciferase, 24 h; % of positive control, neutral wells = 0; activation, % at 12.5 µM; actives 0.75% (n = 300,000);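 active = mean activation of at least 80% with every replicate also reaching 80%; inconclusive = mean reaches 80% but some replicate falls short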
Wnt bcat act: activates Wnt/beta-catenin signaling in a reporter cell assay; activator, plate reader; activation, % at 9.35 µM; actives 1.2% (n = 300,000); AID 743398; in the data active = activation above about 30%, passing the limit was not always enough; inconclusive = no clear call, values can overlap the other calls
Cneo AK release: Cryptococcus neoformans lysis via adenylate kinase release; C. neoformans lysis, adenylate kinase release luminescence, 4 h; normalised: neutral wells 0, clomiphene wells 100; lysis activity, % at 15 µM; actives 0.2% (n = 360,000);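 active = mean lysis activity across replicates of at least 80%, whatever share of replicates individually reach that level; inactive = mean lysis activity below 80%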
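Material: C. neoformans cells; Schedule: 4 h static compound exposure, 37 °C, read 1 h post-reagent; Measured by: adenylate kinase release luminescence; Read-out: signal increase indicating cell lysis; Controls: Clomiphene as positive lysis control.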
Hits are given with their value; - = inactive; ? = inconclusive; . = no result shown; [ ] = dose if it differs, or a comment.

SMILES | esBAF inh | ERAP1 HTS inh | HIV Env fusion | MITF act | Wnt bcat act | Cneo AK release
CCOc1ccc(CCNC(=O)c2cc3sccc3n2CC)cc1OCC | - | . | 65 | - | - | -
CC(=O)c1sc(NC(=O)CCNC(=O)c2ccco2)nc1-c1ccccc1 | - | - | 62.4 | - | - | -
CN(Cc1ccccc1)c1ncnc2c1cnn2-c1ccccc1 | - | - | . | 85.4 | - | -
COc1ccccc1NC(=O)COc1ccc(CO)cc1Cl | 51 | . | . | . | - | -
Cc1occc1C(=O)Nc1ccc(Br)cc1F | 46 | . | - | - | ? | -
O=C(OCc1ccccc1)c1cccc(-c2nnn(Cc3ccccc3)n2)c1 | - | . | - | - | 45 | -
Cc1cccc(OCCCC(=O)Nc2ccc(Cl)c(S(=O)(=O)N3CCOCC3)c2)c1 | - | - | 62 | - | - | -
CN(C)S(=O)(=O)c1ccc(N2CCCC2)c(C(=O)NCCc2ccc(F)cc2)c1 | - | - | 75 | - | - | -
CC1CCN(Cc2c(C(=O)N/N=C/c3cc(Br)ccc3O)nnn2-c2nonc2N)CC1 | - | - | 60 | - | - | -
c1cc(-c2ccc(C3[C@H]4CNC[C@@H]3N4CC3CCCC3)cc2)ccn1 (stereo partly specified) | . | - | . | . | . | .
Cc1nc(-c2cc(-c3nc(-c4ccc(C(F)(F)F)cc4)no3)no2)cs1 | - | - | - | - | - | -
CCCC(=O)N/N=C1\CS(=O)(=O)N(C)c2ccsc21 | - | - | - | - | - | -
COc1ccc(C2=Nc3ccccc3N(C(=O)c3ccc4ncccc4c3)C2C(=O)NC(C)(C)C)cc1 (stereo unspecified) | . | - | - | . | 34 | .
CC(C)C[C@H](NC(=O)c1[nH]cnc1C(=O)N[C@@H](Cc1ccccc1)C(=O)OCc1ccccc1)C(=O)OCc1ccccc1 | - | . | - | - | - | -
CO[C@H]1CN(C)C(=O)c2ccc(NC(=O)c3ccc4c(c3)OCO4)cc2OC[C@@H](C)NC[C@H]1C | - | - | . | . | . | -
O=C(NCCN1C(=O)C2C3C=CC(C3)C2C1=O)Nc1ccc(Br)cc1 (stereo unspecified) | 62 | . | - | - | 37 | -
CC(C)Sc1nnc(-c2c[nH]c3ccccc23)n1C | 40.6 | - | - | . | - | -
Cn1cnc(S(=O)(=O)N2CCCCN3[C@H](CO)[C@@H](c4ccc(C#CC5CCCC5)cc4)[C@H]3C2)c1 | - | - | . | . | . | -
CO[C@@H]1CN(C)C(=O)c2cc(NC(=O)NC(C)C)ccc2OC[C@H](C)N(CC2CC2)C[C@@H]1C | - | - | - | . | . | -
O=C(Nc1ccc(Cl)c(NC(=O)c2cccs2)c1)c1ccco1 | - | - | - | . | - | -
CC(C)[C@H](NC(=O)[C@H](CCCN=C(N)N)NC(=O)NC(Cc1ccccc1)C(=O)O)C(=O)NC(C=O)CCCN=C(N)N (stereo partly specified) | - | 35 | - | - | - | -
CC(C)(C)OC(=O)N1CCC(C(=O)Nc2ccc3c(c2)CCC3)CC1 | 75 | - | - | ? | - | -
C[C@H]1CCCCO[C@@H](CN(C)S(=O)(=O)c2cccs2)[C@@H](C)CN([C@@H](C)CO)C(=O)c2cc(N(C)C)ccc2O1 | - | . | - | . | . | .
O=C1NC(c2ccccc2Cl)=N/C1=C/c1ccco1 | . | - | - | - | 53 | .
CNC(C)C#Cc1ccc2oc3cc(C)c(C)cc3c(=O)c2c1 (stereo unspecified) | ? | . | - | - | - | -
SMILES | esBAF inh | ERAP1 HTS inh | HIV Env fusion | MITF act | Wnt bcat act | Cneo AK release
O=c1cccc2n1Cc1cc3ccccc3nc1-2 | 53 | - | . | - | 39 | -
COc1ccc2c(COC(=O)CCS(=O)(=O)c3ccccc3)cc(=O)oc2c1 | . | . | . | - | . | .
CCOC(=O)c1ccc(NC(=O)N(CC)CC)cc1 | - | . | - | - | 49.3 | -
Cn1c(NCc2ccccc2)nc2cc(-c3ccccc3)sc2c1=O | - | - | - | . | - | -
COc1ccc(NC(=O)Nc2ccc3c(c2)C(=O)N([C@@H](C)CO)C[C@H](C)[C@@H](CN(C)C(=O)Nc2ccc4c(c2)OCO4)OCCCC[C@H](C)O3)cc1 | - | - | - | . | . | -
CCCCN(C(=O)c1cc(S(=O)(=O)N2CCOCC2)ccc1Cl)c1c(N)n(CC(C)C)c(=O)[nH]c1=O | - | - | 59 | - | - | .
CN(C[C@H](Cc1ccccc1)N(C[C@H](Cc1ccccc1)N(CCc1cc(C(F)(F)F)cc(C(F)(F)F)c1)N=O)N=O)N=O | - | . | 56.1 | - | - | -
COc1ccc2c(c1)[C@]1(C(=O)N2C)C2=C(CCCC2=O)Oc2cc(C)oc(=O)c21 | . | - | 65 | . | - | .
Cc1ccc2oc(C(=O)NC3CCS(=O)(=O)C3)c(C)c2c1 (stereo unspecified) | . | - | - | - | - | -
C[C@@H]1CN([C@H](C)CO)C(=O)Cc2cc(NC(=O)C3CC3)ccc2O[C@H]1CN(C)Cc1ccncc1 | - | - | - | . | . | -
COc1ccccc1-c1cc(NC=O)c2ncc(-c3cccc(C(=O)N(C)C)c3)n2c1 | - | - | - | . | . | -
C/C=C/c1ccc2c(c1)O[C@H](CN(C)S(=O)(=O)c1ccccc1)[C@H](C)CN([C@@H](C)CO)S2(=O)=O | - | - | - | . | . | 90
CCCCc1c(-c2ccccc2OC)ncn1Cc1ccc(-c2ccccc2)cc1 | . | - | - | . | - | .
Cc1c(C(=O)N2c3ccccc3CC2C)oc2ccccc12 (stereo unspecified) | 85 | - | - | - | 51 | -
COc1cccc(S(=O)(=O)N2CCC3(CC2)CN(C(=O)Nc2cccc(F)c2)[C@@H](CO)c2[nH]c4cc(OC)ccc4c23)c1 | . | - | 72[16.7 µM] | . | . | .
C(=N\Nc1nc(Nc2ccccc2)nc(N2CCOCC2)n1)/c1c[nH]c2ccccc12 | . | . | 70 | . | - | .
Nc1ccccc1SC(CC(=O)c1ccccc1)c1cccc([N+](=O)[O-])c1 (stereo unspecified) | ? | - | - | . | - | -
CC(NC(=O)c1sc2ccccc2c1Cl)C1CCCO1 (stereo unspecified) | . | . | - | 126 | - | .
